This note sets out measurements from ChEMBL document CHEMBL4219075, “Synthesis and evaluation of novel dolastatin 10 derivatives for versatile conjugations” (Bioorg Med Chem, 2018).

The structures appear in SMILES notation. Active and inactive are the calls of the source. The rule behind the calls is not given here. Non-standard residues stand in square brackets, D forms with d. Residues, ends and D or L forms follow the SMILES beside them. *: point of attachment. Dolaproine = CO[C@@H]([C@@H]1CCCN1)[C@@H](C)C(=O)O; Dil = CC[C@H](C)[C@H](NC)[C@@H](CC(=O)O)OC; X1 = C[C@@H](N*)[C@@H](O)c1ccccc1; NMeV = CN[C@H](C(=O)O)C(C)C

One data set concerns A549. As to the kind of experiment: Cytotoxicity against human A549 cells after 2 days by cell titer 96 aqueous one solution based assay. In kind it is functional. The note with it: A549, 48 h. An outline of the steps: (§1)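 Cells (DMEM + 10% heat-inactivated FBS for SKOV-3 and A549) seeded at about 5000−50000/well and held overnight at 37°C, 5% CO2. DMSO stocks were diluted into medium with 1% FBS and no folic acid. Compounds at various concentrations were added in triplicate and incubated 2 days. MTS reagent was added for 1–2 h, absorbance read at 490 nm, and percent survival calculated versus untreated wells.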

For data set [1], the species on record is Sus scrofa. As to the kind of experiment: Inhibition of porcine brain tubulin polymerization measured every minute for 60 mins by absorbance spectroscopic analysis. An outline of the steps: (§2)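 Fluorescence-based HTS kit assay run with porcine brain tubulin at about 100 µg per well in general tubulin buffer. Compound at 3, 1 or 0.3 µM final, in duplicate, added at the start. Run at 37°C for 60 min, reading OD 360 nm (emission 450 nm) each minute. Polymerization compared with buffer-treated tubulin.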

Data set [2] in a line: Permeability of the compound at 200 umol/L after 5 hrs by PAMPA. The note with it: read-out: permeability. The class given is ADME. The method, boiled down: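 Compound solution in the donor (receiver-plate) wells; 20% MeOH in PBS in the pre-coated filter-plate wells. The assembly was incubated 5 h at room temperature. Donor and acceptor concentrations were measured by LC-MS. Permeability was calculated from filter area 0.3 cm², donor 0.32 mL, acceptor 0.2 mL, t = 18,000 s and equilibrium concentration.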

The subject of another data set is SK-OV-3. Nature of the data set: Cytotoxicity against human SKOV3 cells after 2 days by cell titer 96 aqueous one solution based assay. In kind it is functional. As to conditions: SK-OV-3, 48 h. The method, boiled down:
as §1

The subject of the next data set is L1210. Nature of the data set: Cytotoxicity against mouse L1210 cells after 2 days by cell titer 96 aqueous one solution based assay. The class given is functional. The note with it: L1210, 48 h. An outline of the steps: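 Mouse L1210 leukemia cells in RPMI-1640 + 10% heat-inactivated FBS were seeded at about 5000−50000/well and incubated overnight at 37°C, 5% CO2. Compounds were diluted in RPMI with 1% FBS and no folic acid, added at various concentrations in triplicate, and incubated 2 days. MTS was added for 1–2 h, A490 read, and survival expressed relative to untreated controls.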

Data set [3] in a line: Ratio of IC50 for human SKOV3 cells to IC50 for porcine brain tubulin polymerization.
The species named for data set [4] is Sus scrofa. Nature of the data set: Inhibition of porcine brain tubulin polymerization at 0.3 to 3 uM measured every minute for 60 mins by absorbance spectroscopic analysis. An outline of the steps:
as §2

Regarding `CC[C@H](C)[C@@H]([C@@H](CC(=O)N1CCC[C@H]1[C@H](OC)[C@@H](C)C(=O)N[C@@H](Cc1ccccc1)c1nc(C(=O)N(C)CCS)cs1)OC)N(C)C(=O)[C@@H](NC(=O)[C@H](C(C)C)N(C)C)C(C)C`, the values for the 50% inhibitory concentration (IC50) with A549, with SK-OV-3 and in the data set with L1210 were 1.2 nM, 1.1 nM and 7 nM, respectively. Further, the inhibition entry in the data set listed under Sus scrofa [1] is “Active”. Further, in data set [2], the Papp at 5 h, 200 µM was found to be 1.1 ×10⁻⁶ cm/s.
Regarding `CC[C@H](C)[C@@H]([C@@H](CC(=O)N1CCC[C@H]1[C@H](OC)[C@@H](C)C(=O)N[C@H](C)[C@@H](O)c1ccccc1)OC)N(C)C(=O)[C@@H](NC(=O)[C@@H](NC)C(C)C)C(C)C` (H-[NMeV]V[Dil][Dolaproine]-X1), the IC50 in the data set with A549 was 1.3 nM; with SK-OV-3, 0.66 nM; with L1210 it was 2.1 nM. In addition, the Papp at 5 h, 200 µM in data set [2] was 0.079 ×10⁻⁶ cm/s.
With `CC[C@H](C)[C@@H]([C@@H](CC(=O)N1CCC[C@H]1[C@H](OC)[C@@H](C)C(=O)N[C@@H](Cc1ccccc1)c1nc(C(=O)N(C)CCN)cs1)OC)N(C)C(=O)[C@@H](NC(=O)[C@H](C(C)C)N(C)C)C(C)C`, the IC50 in the data set with A549 worked out at 0.81 nM; with SK-OV-3, 0.56 nM; in the data set on L1210, 12 nM. Besides, the inhibition entry in the data set listed under Sus scrofa [1] was “Active”. In data set [2], the Papp at 5 h, 200 µM was 0.072 ×10⁻⁶ cm/s.
On the same counts, the results for `CC[C@H](C)[C@@H]([C@@H](CC(=O)N1CCC[C@H]1[C@H](OC)[C@@H](C)C(=O)N[C@@H](Cc1ccccc1)c1nc(C(=O)NCCO)cs1)OC)N(C)C(=O)[C@@H](NC(=O)[C@H](C(C)C)N(C)C)C(C)C` are 1.7 nM, 4.7 nM, 28 nM, “Active” and 0.02 ×10⁻⁶ cm/s.
As to `CCOC(=O)c1csc([C@H](Cc2ccccc2)NC(=O)[C@H](C)[C@@H](OC)[C@@H]2CCCN2C(=O)C[C@@H](OC)[C@H]([C@@H](C)CC)N(C)C(=O)[C@@H](NC(=O)[C@H](C(C)C)N(C)C)C(C)C)n1`, the inhibition result in the data set listed under Sus scrofa [1] was “Active”. Moreover, the Papp at 5 h, 200 µM in data set [2] is 3.2 ×10⁻⁶ cm/s. Besides, the concentration for half-maximal inhibition (IC50) with SK-OV-3 was 0.024 nM.
Consider `CC[C@H](C)[C@@H]([C@@H](CC(=O)N1CCC[C@H]1[C@H](OC)[C@@H](C)C(=O)N[C@@H](Cc1ccccc1)c1nc(C(=O)NCCc2ccc(O)cc2)cs1)OC)N(C)C(=O)[C@@H](NC(=O)[C@H](C(C)C)N(C)C)C(C)C`, for which the half-maximal inhibitory concentration (IC50) came to 1.3 nM with A549, 0.37 nM in the data set on SK-OV-3 and 5.6 nM in the data set with L1210. Besides, in the data set filed under Sus scrofa [1], the inhibition entry was “Active”. In data set [2], the Papp at 5 h, 200 µM turned out to be 0.36 ×10⁻⁶ cm/s.
On the same counts, the results for `CC[C@H](C)[C@@H]([C@@H](CC(=O)N1CCC[C@H]1[C@H](OC)[C@@H](C)C(=O)N[C@@H](Cc1ccccc1)c1nc(C(=O)OCCS)cs1)OC)N(C)C(=O)[C@@H](NC(=O)[C@H](C(C)C)N(C)C)C(C)C` are 6.9 nM, 0.13 nM, 14 nM, “Active” and 0.005 ×10⁻⁶ cm/s.
On the same counts, the results for `CC[C@H](C)[C@@H]([C@@H](CC(=O)N1CCC[C@H]1[C@H](OC)[C@@H](C)C(=O)N[C@@H](Cc1ccccc1)c1nc(C(=O)NCCNC)cs1)OC)N(C)C(=O)[C@@H](NC(=O)[C@H](C(C)C)N(C)C)C(C)C` are 9.9 nM, above 10 nM, 27 nM, “Active” and 0.004 ×10⁻⁶ cm/s.
Consider `CC[C@H](C)[C@@H]([C@@H](CC(=O)N1CCC[C@H]1[C@H](OC)[C@@H](C)C(=O)N[C@@H](Cc1ccccc1)c1nc(C(=O)N(C)CCNC)cs1)OC)N(C)C(=O)[C@@H](NC(=O)[C@H](C(C)C)N(C)C)C(C)C`, for which the IC50 came out at 1.9 nM in the data set on A549, 0.19 nM in the data set with SK-OV-3 and 14 nM with L1210. Moreover, the inhibition entry in the data set listed under Sus scrofa [1] was “Active”. For the same compound, in data set [2], the Papp at 5 h, 200 µM was below 0.001 ×10⁻⁶ cm/s.
On to `CC[C@H](C)[C@@H]([C@@H](CC(=O)N1CCC[C@H]1[C@H](OC)[C@@H](C)C(=O)N[C@@H](Cc1ccccc1)c1nc(C(=O)NCCN)cs1)OC)N(C)C(=O)[C@@H](NC(=O)[C@H](C(C)C)N(C)C)C(C)C`, for which the IC50 in the data set with A549 was above 10 nM; in the data set on SK-OV-3, above 10 nM; in the data set with L1210, above 50 nM. Besides, the “Ratio IC50” value in data set [3] is above 30. Besides, in the data set filed under Sus scrofa [4], the inhibition entry is “Active”. The Papp at 5 h, 200 µM in data set [2] worked out at 0.056 ×10⁻⁶ cm/s.
On to `CC[C@H](C)[C@@H]([C@@H](CC(=O)N1CCC[C@H]1[C@H](OC)[C@@H](C)C(=O)N[C@@H](Cc1ccccc1)c1nc(C(=O)NCCc2ccc(N)cc2)cs1)OC)N(C)C(=O)[C@@H](NC(=O)[C@H](C(C)C)N(C)C)C(C)C`, for which the values for the IC50 in the data set with A549, with SK-OV-3 and with L1210 were 1.1 nM, 0.27 nM and 4.1 nM, respectively. Besides, the “Ratio IC50” value in data set [3] is above 30. In addition, in the data set listed under Sus scrofa [4], the inhibition result was “Active”. The Papp at 5 h, 200 µM in data set [2] was 0.3 ×10⁻⁶ cm/s.
Take `CCNC(=O)c1csc([C@H](Cc2ccccc2)NC(=O)[C@H](C)[C@@H](OC)[C@@H]2CCCN2C(=O)C[C@@H](OC)[C@H]([C@@H](C)CC)N(C)C(=O)[C@@H](NC(=O)[C@H](C(C)C)N(C)C)C(C)C)n1`: the 50% inhibitory concentration (IC50) in the data set on A549 came to 0.74 nM; in the data set on SK-OV-3, 0.55 nM; in the data set on L1210, 6.5 nM. In addition, in the data set filed under Sus scrofa [1], the inhibition entry was “Active”. In data set [2], the Papp at 5 h, 200 µM is 1.7 ×10⁻⁶ cm/s.
The like results for `CC[C@H](C)[C@@H]([C@@H](CC(=O)N1CCC[C@H]1[C@H](OC)[C@@H](C)C(=O)N[C@@H](Cc1ccccc1)c1nc(C(=O)OCCN)cs1)OC)N(C)C(=O)[C@@H](NC(=O)[C@H](C(C)C)N(C)C)C(C)C` were, in that order, 0.83 nM, 0.85 nM, 29 nM, “Active” and 0.007 ×10⁻⁶ cm/s.
For `CC[C@H](C)[C@@H]([C@@H](CC(=O)N1CCC[C@H]1[C@H](OC)[C@@H](C)C(=O)N[C@@H](Cc1ccccc1)c1nc(C(=O)OCCO)cs1)OC)N(C)C(=O)[C@@H](NC(=O)[C@H](C(C)C)N(C)C)C(C)C`, the IC50 in the data set on A549 stood at 1.8 nM; with SK-OV-3 it was 0.086 nM; in the data set with L1210 it was 4.7 nM. For the same compound, the inhibition result in the data set filed under Sus scrofa [1] was “Active”. Further, the Papp at 5 h, 200 µM in data set [2] is 0.04 ×10⁻⁶ cm/s.
For `CC[C@H](C)[C@@H]([C@@H](CC(=O)N1CCC[C@H]1[C@H](OC)[C@@H](C)C(=O)N[C@@H](Cc1ccccc1)c1nc(C(=O)N(C)CCO)cs1)OC)N(C)C(=O)[C@@H](NC(=O)[C@H](C(C)C)N(C)C)C(C)C`, the IC50 in the data set with A549 is 1.6 nM; in the data set on SK-OV-3, 1.5 nM; in the data set with L1210 it was 8.5 nM. Besides, the inhibition result in the data set filed under Sus scrofa [1] is “Active”. Moreover, the Papp at 5 h, 200 µM in data set [2] turned out to be 0.077 ×10⁻⁶ cm/s.
The like results for `CC[C@H](C)[C@@H]([C@@H](CC(=O)N1CCC[C@H]1[C@H](OC)[C@@H](C)C(=O)N[C@@H](Cc1ccccc1)c1nc(C(=O)NCCS)cs1)OC)N(C)C(=O)[C@@H](NC(=O)[C@H](C(C)C)N(C)C)C(C)C` were, in that order, 1.9 nM, 0.44 nM, 31 nM, “Active” and 1.1 ×10⁻⁶ cm/s.
